In brackets after ≈: the same amount, converted by molar mass. Activity calls are given as the source filed them. No cut-off for these calls is given here.
Columns and labels:
[1] = biological target: Beta-lactamase (Klebsiella pneumoniae) (UniProt Q93LQ9); assay: Inhibition of Klebsiella pneumoniae KP1004 KPC 2 carbapenemase assessed as minimum concentration required to reduce biapenem MIC from […] ug/ml to 1 ug/mL by broth microdilution method
[2] = system: Klebsiella pneumoniae; assay: Antibacterial activity against Klebsiella pneumoniae KP1004 by broth microdilution method; format: functional, organism-based
[3] = Inhibition of Escherichia coli recombinant KPC-2 assessed as substrate nitrocefin degradation preincubated for 10 mins followed by substrate addition measured every 10 secs for 10 mins by spectrophotometric analysis
Procedure, shortened: (§1)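 β-Lactamases purified from overexpressing recombinant E. coli. Enzyme preincubated with inhibitor at varying concentrations for 10 min at room temperature in 50 mM Na phosphate pH 7.0, 0.1 mg/mL BSA. Then 50 μM nitrocefin (final) added and cleavage read at 490 nm every 10 s for 10 min. Ki derived by the Waley method.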

[4] = Inhibition of Escherichia coli recombinant CTX-M-15 assessed as substrate nitrocefin degradation preincubated for 10 mins followed by substrate addition measured every 10 secs for 10 mins by spectrophotometric analysis; procedure, shortened: as §1
[5] = Inhibition of Escherichia coli recombinant SHV-12 assessed as substrate nitrocefin degradation preincubated for 10 mins followed by substrate addition measured every 10 secs for 10 mins by spectrophotometric analysis; procedure, shortened: as §1
[6] = Inhibition of Escherichia coli recombinant TEM-10 assessed as substrate nitrocefin degradation preincubated for 10 mins followed by substrate addition measured every 10 secs for 10 mins by spectrophotometric analysis; procedure, shortened: as §1
[7] = Inhibition of Escherichia coli recombinant P99 assessed as substrate nitrocefin degradation preincubated for 10 mins followed by substrate addition measured every 10 secs for 10 mins by spectrophotometric analysis; procedure, shortened: as §1
[8] = Inhibition of Escherichia coli recombinant CMY-2 assessed as substrate nitrocefin degradation preincubated for 10 mins followed by substrate addition measured every 10 secs for 10 mins by spectrophotometric analysis; procedure, shortened: as §1
[9] = system: Escherichia coli; assay: microbe, parasite or virus in culture; conditions: EC1008
[10] = system: Klebsiella pneumoniae; assay: microbe, parasite or virus in culture; conditions: KP1005
[11] = system: Klebsiella pneumoniae; assay: microbe, parasite or virus in culture; conditions: KP1009
[12] = system: Klebsiella pneumoniae; assay: microbe, parasite or virus in culture; conditions: KP1011
[13] = system: Klebsiella pneumoniae; assay: microbe, parasite or virus in culture; conditions: KP1010
[14] = system: Escherichia coli; assay: microbe, parasite or virus in culture; conditions: EC1009
[15] = system: Escherichia coli; assay: microbe, parasite or virus in culture; conditions: EC1011
[16] = system: Klebsiella oxytoca; assay: microbe, parasite or virus in culture; conditions: KX1001
[17] = system: Klebsiella aerogenes; assay: microbe, parasite or virus in culture; conditions: EA1028
[18] = system: Klebsiella pneumoniae; assay: Antibacterial activity against Klebsiella pneumoniae KP1082 expressing KPC2/SHV-1 by broth microdilution method; format: functional
[19] = system: Klebsiella pneumoniae; assay: Antibacterial activity against Klebsiella pneumoniae KP1087 expressing KPC2/CTX-M-15/SHV-11/TEM-1 by broth microdilution method; format: functional
[20] = system: Klebsiella pneumoniae; assay: Antibacterial activity against Klebsiella pneumoniae KP1083 expressing KPC3/SHV-1/TEM-1 by broth microdilution method; format: functional
[21] = system: Klebsiella pneumoniae; assay: Antibacterial activity against Klebsiella pneumoniae KP1084 expressing KPC3/SHV-11/TEM-1 by broth microdilution method; format: functional
[22] = system: Klebsiella pneumoniae; assay: Antibacterial activity against Klebsiella pneumoniae KP1088 expressing KPC3/SHV-11/TEM-1 by broth microdilution method; format: functional
[23] = system: Enterobacter cloacae; assay: Antibacterial activity against Enterobacter cloacae ECL1058 expressing KPC3/SHV-11/TEM-1 by broth microdilution method; format: functional
[24] = system: Klebsiella oxytoca; assay: Antibacterial activity against Klebsiella oxytoca KX1019 expressing KPC2/OXA2 by broth microdilution method; format: functional
[25] = system: Klebsiella oxytoca; assay: Antibacterial activity against Klebsiella oxytoca KX1017 expressing KPC2/OXA2/SHV30 by broth microdilution method; format: functional
[26] = system: Klebsiella pneumoniae; assay: Antibacterial activity against Klebsiella pneumoniae KP1004 expressing KPC2/TEM1/SHV11 by broth microdilution method; format: functional
[27] = system: Klebsiella pneumoniae; assay: Antibacterial activity against Klebsiella pneumoniae KP1008 expressing KPC2 by broth microdilution method; format: functional
[28] = system: Escherichia coli; assay: microbe, parasite or virus in culture; conditions: EC1007
[29] = Inhibition of Escherichia coli MV1183 TEM-1 using nitrocefin as substrate preincubated for 10 mins followed by substrate addition measured for 500 secs
[30] = system: Klebsiella pneumoniae; assay: Antibacterial activity against Klebsiella pneumoniae KP1074 in Swiss webster neutropenic mouse lung infection model assessed as change in log10 CFU in lung at 100 mg/kg, ip administered every 2 hrs starting at 2 hrs postinfection measured after 24 hrs relative to control; format: functional
Procedure, shortened: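 Neutropenic (cyclophosphamide) Swiss Webster mice infected intratracheally under isoflurane anesthesia with K. pneumoniae KP1074. […] Lungs removed 24 h after start of treatment, homogenized and plated for bacterial counts (CFU).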

[31] = system: Klebsiella pneumoniae; assay: Antibacterial activity against Klebsiella pneumoniae KP1074 in Swiss webster neutropenic mouse lung infection model assessed as change in log10 CFU in lung at 50 mg/kg, ip administered every 2 hrs starting at 2 hrs postinfection measured after 24 hrs relative to control; format: functional
Procedure, shortened: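 Swiss Webster mice made neutropenic with cyclophosphamide and infected intratracheally under isoflurane with KP1074. […] Lungs harvested 24 h after the start of treatment, homogenized and plated for CFU.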

[32] = Competitive inhibition of Escherichia coli RTEM-1

Chain of Beta-lactamase (Klebsiella pneumoniae) (Q93LQ9 as listed by the source): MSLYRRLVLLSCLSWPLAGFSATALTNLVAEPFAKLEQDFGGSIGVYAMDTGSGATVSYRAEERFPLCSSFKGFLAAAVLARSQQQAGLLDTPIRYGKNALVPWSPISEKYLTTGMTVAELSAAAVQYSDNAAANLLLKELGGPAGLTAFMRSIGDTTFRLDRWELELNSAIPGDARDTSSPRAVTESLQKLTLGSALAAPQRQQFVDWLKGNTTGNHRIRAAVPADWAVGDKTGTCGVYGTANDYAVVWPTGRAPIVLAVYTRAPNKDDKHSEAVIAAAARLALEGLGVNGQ

SMILES: O=C(O)C[C@@H]1CC[C@H](NC(=O)CCc2ccccc2)B(O)O1
- MEC [1]: 0.3 µg/mL
- Activity [2]: inactive

SMILES: C[C@]1(Cn2ccnn2)[C@H](C(=O)O)N2C(=O)C[C@H]2S1(=O)=O [TAZOBACTAM]
- Ki [3]: 1.6 µM
- Ki [4]: 0.001 µM
- Ki [5]: 0.0004 µM
- Ki [6]: 0.005 µM
- Ki [7]: 1.1 µM
- Ki [8]: 0.71 µM

SMILES: CO/N=C(\C(=O)N[C@H]1CC[C@@H](CC(=O)O)OB1O)c1csc(N)n1 (stereo in doubt)
- MEC [1]: 1.25 µg/mL
- Activity [2]: inactive

SMILES: CO/N=C(\C(=O)N[C@@H]1C(=O)N2C(C(=O)[O-])=C(C[N+]3(C)CCCC3)CS[C@H]12)c1csc(N)n1
- MIC [9]: > 64 µg/mL
- MIC [10]: 64 µg/mL (≈ 133 µM)
- MIC [11]: > 64 µg/mL
- MIC [12]: 64 µg/mL (≈ 133 µM)
- MIC [13]: 2 µg/mL (≈ 4.16 µM)
- MIC [14]: 8 µg/mL (≈ 16.6 µM)
- MIC [15]: 8 µg/mL (≈ 16.6 µM)
- MIC [16]: 4 µg/mL (≈ 8.32 µM)
- MIC [17]: > 64 µg/mL

SMILES: C[C@@H](O)[C@H]1C(=O)N2C(C(=O)O)=C(S[C@@H]3CN[C@H](C(=O)Nc4cccc(C(=O)O)c4)C3)[C@H](C)[C@H]12
- MIC [18]: 4 µg/mL (≈ 8.41 µM)
- MIC [19]: > 64 µg/mL
- MIC [20]: 32 µg/mL (≈ 67.3 µM)
- MIC [21]: > 64 µg/mL
- MIC [22]: 16 µg/mL (≈ 33.6 µM)
- MIC [23]: 32 µg/mL (≈ 67.3 µM)
- MIC [24]: 16 µg/mL (≈ 33.6 µM)
- MIC [25]: 16 µg/mL (≈ 33.6 µM)
- MIC [26]: 32 µg/mL (≈ 67.3 µM)
- MIC [27]: 8 µg/mL (≈ 16.8 µM)
- MIC [28]: 8 µg/mL (≈ 16.8 µM)

SMILES: CC(=O)N[C@H]1CC[C@@H](CC(=O)O)OB1O
- MEC [1]: 0.3 µg/mL
- Activity [2]: inactive

SMILES: O=C(Cc1ccccc1)NC(Cc1cccc(C(=O)O)c1)B(O)O (stereo not drawn)
- Ki [29]: 0.006 µM

SMILES: O=C(O)C[C@@H]1CC[C@H](NC(=O)c2ccccc2)B(O)O1
- MEC [1]: 0.3 µg/mL
- Activity [2]: inactive

SMILES: O=C(O)C[C@@H]1CC[C@H](NC(=O)Cc2cccc(O)c2)B(O)O1
- MEC [1]: 1.25 µg/mL
- Activity [2]: inactive

SMILES: O=C(O)C[C@@H]1CC[C@H](NC(=O)C2CC2)B(O)O1
- MEC [1]: 0.15 µg/mL
- Activity [2]: inactive

SMILES: O=C(O)C[C@@H]1CC[C@H](NC(=O)Cc2ccncc2)B(O)O1
- MEC [1]: 0.15 µg/mL
- Activity [2]: inactive

SMILES: C[C@@H](O)[C@H]1C(=O)N2C(C(=O)O)=C(S[C@@H]3CN[C@H](C(=O)N(C)C)C3)[C@H](C)[C@H]12 [MEROPENEM]
- MIC [18]: 4 µg/mL (≈ 10.4 µM)
- MIC [19]: 64 µg/mL (≈ 167 µM)
- MIC [21]: > 64 µg/mL
- MIC [22]: 8 µg/mL (≈ 20.9 µM)
- deltalog10CFU [30]: 1.41
- MIC [23]: 8 µg/mL (≈ 20.9 µM)
- MIC [24]: 4 µg/mL (≈ 10.4 µM)
- MIC [25]: 4 µg/mL (≈ 10.4 µM)
- MIC [26]: 8 µg/mL (≈ 20.9 µM)
- MIC [27]: 4 µg/mL (≈ 10.4 µM)
- MIC [28]: 4 µg/mL (≈ 10.4 µM)

SMILES: O=C(O)C[C@@H]1CC[C@H](NC(=O)C[C@H]2CCCCN2)B(O)O1
- MEC [1]: 0.15 µg/mL
- Activity [2]: inactive

SMILES: Nc1cc(CC(=O)N[C@H]2CC[C@@H](CC(=O)O)OB2O)ccn1
- MEC [1]: 0.04 µg/mL
- Activity [2]: inactive

SMILES: O=C(O)C[C@@H]1CC[C@H](NC(=O)Cc2ccccc2)B(O)O1
- MEC [1]: 0.15 µg/mL
- Activity [2]: inactive

SMILES: O=C(O)C[C@@H]1CC[C@H](NC(=O)Cc2cccnc2)B(O)O1
- MEC [1]: 0.15 µg/mL
- Activity [2]: inactive

SMILES: O=C(O)C[C@@H]1CC[C@H](NC(=O)C(O)c2ccccc2)B(O)O1 (stereo partly drawn)
- MEC [1]: 0.61 µg/mL
- Activity [2]: inactive

SMILES: Nc1nc(CC(=O)N[C@H]2CC[C@@H](CC(=O)O)OB2O)cs1
- MEC [1]: 0.61 µg/mL
- Activity [2]: inactive

SMILES: C[C@@H](O)[C@H]1C(=O)N2C(C(=O)O)=C(SCCNC=N)C[C@H]12 [IMIPENEM ANHYDROUS]
- MIC [18]: 4 µg/mL (≈ 13.4 µM)
- MIC [19]: 16 µg/mL (≈ 53.4 µM)
- MIC [20]: 16 µg/mL (≈ 53.4 µM)
- MIC [21]: 64 µg/mL (≈ 214 µM)
- MIC [22]: 32 µg/mL (≈ 107 µM)
- MIC [23]: 8 µg/mL (≈ 26.7 µM)
- MIC [24]: 4 µg/mL (≈ 13.4 µM)
- MIC [25]: 8 µg/mL (≈ 26.7 µM)
- MIC [26]: 8 µg/mL (≈ 26.7 µM)
- MIC [27]: 4 µg/mL (≈ 13.4 µM)
- MIC [28]: 8 µg/mL (≈ 26.7 µM)

SMILES: C[C@@H](O)[C@H]1C(=O)N2C(C(=O)[O-])=C(SC3Cn4cnc[n+]4C3)[C@H](C)[C@H]12 (stereo partly drawn) [BIAPENEM]
- MIC [18]: 4 µg/mL (≈ 11.4 µM)
- MIC [19]: 16 µg/mL (≈ 45.7 µM)
- MIC [20]: 16 µg/mL (≈ 45.7 µM)
- MIC [21]: 64 µg/mL (≈ 183 µM)
- MIC [22]: 32 µg/mL (≈ 91.3 µM)
- deltalog10CFU [31]: 0.88
- MIC [23]: 8 µg/mL (≈ 22.8 µM)
- MIC [24]: 8 µg/mL (≈ 22.8 µM)
- MIC [25]: 4 µg/mL (≈ 11.4 µM)
- MIC [26]: 8 µg/mL (≈ 22.8 µM)
- MIC [27]: 8 µg/mL (≈ 22.8 µM)
- MIC [28]: 8 µg/mL (≈ 22.8 µM)

SMILES: N[C@H](C(=O)N[C@H]1CC[C@@H](CC(=O)O)OB1O)c1ccccc1
- MEC [1]: 0.3 µg/mL
- Activity [2]: inactive

SMILES: O=C(O)[C@H]1/C(=C/CO)O[C@@H]2CC(=O)N21 [CLAVULANIC ACID]
- Ki [3]: 41.2 µM
- Ki [4]: 0.027 µM
- Ki [5]: ≤ 0.039 µM
- Ki [6]: 0.02 µM
- Ki [7]: 1110 µM
- Ki [8]: 845 µM

SMILES: O=C(O)C[C@@H]1CC[C@H](NC(=O)Cc2ccccc2O)B(O)O1
- MEC [1]: 0.16 µg/mL
- Activity [2]: inactive

SMILES: O=C(O)C[C@@H]1CC[C@H](NC(=O)Cc2ccccn2)B(O)O1
- MEC [1]: 0.15 µg/mL
- Activity [2]: inactive

SMILES: CC(=O)NC(Cc1cccc(C(=O)O)c1)B(O)O (stereo not drawn)
- Ki [32]: 0.11 µM

SMILES: NCCSCC(=O)N[C@H]1CC[C@@H](CC(=O)O)OB1O
- MEC [1]: 0.3 µg/mL
- Activity [2]: inactive

SMILES: CC(=O)NC(Cc1cccc(C(=O)O)c1O)B(O)O (stereo not drawn)
- Ki [29]: 0.013 µM
